Experimental data collected from several papers.
Lines come from different studies, so protocols differ.
FLT3: Receptor-type tyrosine-protein kinase FLT3 (FLT3, Homo sapiens, UniProt P36888)
FLT3 D835Y: Receptor-type tyrosine-protein kinase FLT3 (FLT3, Homo sapiens, UniProt P36888, D835Y)

Structure (SMILES)	target	test	setting	inhibition [%]
COc1cc2ncnc(Nc3ccc(Oc4ccccc4)cc3C)c2cc1OC	FLT3	enzyme activity, inhibitor	1 µM	79
CCOc1cc(-c2nncn2C)ccc1Nc1ncc2cc(C)nc(NCC(C)(C)C)c2n1	FLT3	enzyme activity, inhibitor, FRET	1 µM	54
CC/C(=N\NC(=O)NCc1cccc(O)c1)c1ccc(O)c(C)c1O	FLT3	enzyme activity, inhibitor	0.1 µM	6
COc1cccc(Nc2cccc(-c3cnc4cc(-c5cnn(C)c5)ccn34)n2)c1	FLT3	cell-free assay, competition with immobilised ligand	8.4 nM	> 65
CNc1cccc2cc(C(=O)Nc3ccc(C(=O)O)cc3)c(=O)[nH]c12	FLT3	enzyme activity, inhibitor	10 µM	7.9
COc1cc(-c2cc(-c3ccc(N4CCNCC4)cc3)cnc2N)cc(OC)c1OC	FLT3 D835Y	enzyme activity, inhibitor	1 µM	2
Cn1cnc(Br)c1C1=CN(c2ncnc3[nH]cnc23)CCS1	FLT3	enzyme activity, inhibitor, radiometric	50 nM	16.8
COc1cc2ncnc(Nc3ccc(Oc4ccccc4)c(C)c3C)c2cc1OC	FLT3 D835Y	enzyme activity, inhibitor	1 µM	2
C=CC(=O)Nc1cc(Nc2nccc(Nc3cc(Cl)c(F)cc3C(C)(C)O)n2)c(OC)cc1N1CC[C@@H](N(C)C)C1	FLT3	enzyme activity, inhibitor	1 µM	16
CN(C)C1CCN(CC#Cc2nn(C3CCCC3)c3nc(NCc4ccccc4)ncc23)C1 (stereo not drawn)	FLT3	enzyme activity, inhibitor, FRET	0.1 µM	13
O=C(CSc1nc2nccnc2c(=O)n1CCc1ccccc1)Nc1nccs1	FLT3	enzyme activity, inhibitor	10 µM	13
Cn1cncc1C1=CN(c2ncnc3[nH]cnc23)CCS1	FLT3	enzyme activity, inhibitor, radiometric	50 nM	22.2
